Measurements published in ChEMBL document CHEMBL1145908 (J Med Chem, 2003).
The source made the active and inactive calls. The calls are words filed in the database; no cut-off is given here. Residues, ends and D or L forms follow the SMILES beside them. *: point of attachment. X1 = CC(C)CCC[C@@H](C)[C@H]1CCC2C3CC=C4C[C@H](SC[C@@H]5CCN6CC[C@@H](CSCC(=O)*)NC6=N5)CC[C@]4(C)C3CC[C@@]21C; X3 = CC(C)(C)[Si](OC[C@@H]1CCN2CC[C@@H](COC(=O)CCCCC(=O)*)NC2=N1)(c1ccccc1)c1ccccc1; X5 = CC(C)(C)[Si](OC[C@@H]1CCN2CC[C@@H](CNC(=O)CCCCC(=O)*)NC2=N1)(c1ccccc1)c1ccccc1; X2 = CC(C)(C)[Si](OCC1CCN2CCC(CSCC(=O)*)NC2=N1)(c1ccccc1)c1ccccc1; X4 = O=C(CCCCC(=O)*)OC[C@@H]1CCN2CC[C@@H](CO)N=C2N1; X6 = O=C(CCCCC(=O)*)NC[C@@H]1CCN2CC[C@@H](CO)N=C2N1; OBn = c1ccc(CO*)cc1; Bn = c1ccc(C*)cc1

What was measured:
[1] = target: Human immunodeficiency virus type 1 protease (Human immunodeficiency virus 1) (UniProt Q72874); experiment: Dimerization inhibition against HIV-1 Protease
How it was run: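 Recombinant HIV-1 PR expressed in E. coli (pET9c-PR). Hydrolysis of DABCYL-γ-abu-[…]EDANS (5.2 μM) was followed by fluorescence (ex 340/em 490 nm) in 100 mM sodium acetate, 1 mM EDTA, 1 M NaCl, pH 4.7, 30 °C, with 3% DMSO final. Initial rates were taken at ≥7 enzyme levels (1.88–28 nM) per inhibitor concentration. Kic/Kid were obtained by Zhang's method from [E]0/√vi vs √vi plots.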

[2] = target: Human immunodeficiency virus type 1 protease (Human immunodeficiency virus 1, UniProt Q72874); experiment: In vitro inhibitory activity against HIV-1 Protease
How it was run: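 Recombinant HIV-1 PR expressed in E. coli (pET9c-PR). Fluorogenic DABCYL-γ-abu-[…]EDANS substrate 5.2 μM, enzyme 7.5 nM, in 100 mM sodium acetate, 1 mM EDTA, 1 M NaCl, pH 4.7, 30 °C, 3% DMSO final. Fluorescence read at ex 340/em 490 nm. IC50 fitted from % inhibition across 0.5–28 μM inhibitor. Ki derived by Zhang's method using 1.88–28 nM enzyme.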

[3] = target: Human immunodeficiency virus type 1 protease (Human immunodeficiency virus 1) (UniProt Q72874); experiment: Competitive inhibition against HIV-1 Protease
[4] = target: Human immunodeficiency virus type 1 protease (Human immunodeficiency virus 1) (UniProt Q72874); experiment: Inhibitory activity against HIV-1 Protease at 14 uM
[5] = target: Human immunodeficiency virus type 1 protease (Human immunodeficiency virus 1) (UniProt Q72874); experiment: Inhibitory activity against HIV-1 Protease at 28 uM
[6] = target: Human immunodeficiency virus type 1 protease (Human immunodeficiency virus 1) (UniProt Q72874); experiment: In vitro inhibitory activity against HIV-1 Protease; No inhibition

Row | SMILES | Kid [1] | IC50 [2] | also measured
1 | CC(C)CCC[C@@H](C)[C@H]1CCC2C3CC=C4C[C@H](SC[C@@H]5CCN6CC[C@@H](CSCC(=O)NCC(=O)N[C@@H](C)C(=O)N[C@H](C(=O)N[C@@H](CC(C)C)C(=O)N[C@@H](CC(N)=O)C(=O)N[C@@H](Cc7ccccc7)C(=O)OCc7ccccc7)[C@@H](C)OCc7ccccc7)NC6=N5)CC[C@]4(C)C3CC[C@@]21C (some centres undefined) (X1-GAT(Bn)LNF-OBn) | 0.4 µM | 3 µM | Kic [3]: 0.4 µM
2 | CC[C@H](C)[C@H](NC(=O)[C@H](C)NC(=O)CSCC1CCN2CCC(CO[Si](c3ccccc3)(c3ccccc3)C(C)(C)C)N=C2N1)C(=O)N[C@H](C(=O)N[C@@H](CC(C)C)C(=O)N[C@@H](Cc1c[nH]c2ccccc12)C(=O)OC)[C@@H](C)OCc1ccccc1 (some centres undefined) (X2-AIT(Bn)LW-OMe) | 6.5 µM | 5 µM | –
3 | CC(C)C[C@H](NC(=O)[C@@H](NC(=O)[C@H](C)NC(=O)CNC(=O)CSCC1CCN2CCC(CO[Si](c3ccccc3)(c3ccccc3)C(C)(C)C)N=C2N1)[C@@H](C)OCc1ccccc1)C(=O)N[C@@H](CC(N)=O)C(=O)N[C@@H](Cc1ccccc1)C(=O)O (some centres undefined) (X2-GAT(Bn)LNF-OH) | – | 11 µM | –
4 | CC[C@H](C)[C@H](NC(=O)CNC(=O)CSCC1CCN2CCC(CO[Si](c3ccccc3)(c3ccccc3)C(C)(C)C)N=C2N1)C(=O)N[C@@H](COCc1ccccc1)C(=O)N[C@@H](Cc1ccc(OCc2ccccc2)cc1)C(=O)N[C@@H](CC(N)=O)C(=O)N[C@@H](CC(C)C)C(=O)OC (some centres undefined) (X2-GIS(Bn)Y(Bn)NL-OMe) | 0.29 µM | 3.3 µM | –
5 | CC[C@H](C)[C@H](NC(=O)CNC(=O)CSCC1CCN2CCC(CO[Si](c3ccccc3)(c3ccccc3)C(C)(C)C)N=C2N1)C(=O)N[C@@H](CO)C(=O)N[C@@H](Cc1ccc(O)cc1)C(=O)N[C@@H](CC(N)=O)C(=O)N[C@@H](CC(C)C)C(=O)OC (some centres undefined) (X2-GISYNL-OMe) | – | 5 µM | Kic [3]: 6 µM
6 | COC(=O)[C@H](Cc1ccccc1)NC(=O)[C@H](CC(N)=O)NC(=O)[C@H](CC(C)C)NC(=O)[C@@H](NC(=O)[C@H](C)NC(=O)CCCCC(=O)OC[C@@H]1CCN2CC[C@@H](CO[Si](c3ccccc3)(c3ccccc3)C(C)(C)C)N=C2N1)[C@@H](C)O (X3-ATLNF-OMe) | 0.55 µM | 1.9 µM | –
7 | COC(=O)[C@H](Cc1ccccc1)NC(=O)[C@H](CC(N)=O)NC(=O)[C@H](CC(C)C)NC(=O)[C@@H](NC(=O)[C@H](C)NC(=O)CCCCC(=O)OC[C@@H]1CCN2CC[C@@H](CO)N=C2N1)[C@@H](C)O (X4-ATLNF-OMe) | – | – | inhibition [4]: 28%
8 | COC(=O)[C@H](Cc1ccccc1)NC(=O)[C@H](CC(N)=O)NC(=O)[C@H](CC(C)C)NC(=O)[C@@H](NC(=O)[C@H](C)NC(=O)CCCCC(=O)NC[C@@H]1CCN2CC[C@@H](CO[Si](c3ccccc3)(c3ccccc3)C(C)(C)C)N=C2N1)[C@@H](C)O (X5-ATLNF-OMe) | – | – | inhibition [5]: 28%
9 | COC(=O)[C@H](Cc1ccccc1)NC(=O)[C@H](CC(N)=O)NC(=O)[C@H](CC(C)C)NC(=O)[C@@H](NC(=O)[C@H](C)NC(=O)CCCCC(=O)NC[C@@H]1CCN2CC[C@@H](CO)N=C2N1)[C@@H](C)O (X6-ATLNF-OMe) | – | – | NI [6]: inactive
10 | CC(C)C[C@H](NC(=O)[C@@H](NC(=O)[C@H](C)NC(=O)CNC(=O)CSCC1CCN2CCC(CO[Si](c3ccccc3)(c3ccccc3)C(C)(C)C)N=C2N1)[C@@H](C)OCc1ccccc1)C(=O)N[C@@H](CC(N)=O)C(=O)N[C@@H](Cc1ccccc1)C(=O)OCc1ccccc1 (stereo in doubt; 6 (S,S)) [listing 1 of 2 here] | – | 1.6 µM | –
11 | CC(C)C[C@H](NC(=O)[C@@H](NC(=O)[C@H](C)NC(=O)CNC(=O)CSCC1CCN2CCC(CO[Si](c3ccccc3)(c3ccccc3)C(C)(C)C)N=C2N1)[C@@H](C)OCc1ccccc1)C(=O)N[C@@H](CC(N)=O)C(=O)N[C@@H](Cc1ccccc1)C(=O)OCc1ccccc1 (stereo in doubt; 6 (S,S)) [listing 2 of 2 here] | 0.15 µM | – | –
12 | CC(C)C[C@H](NC(=O)[C@@H](NC(=O)[C@H](C)NC(=O)CNC(=O)CSCC1CCN2CCC(CO[Si](c3ccccc3)(c3ccccc3)C(C)(C)C)N=C2N1)[C@@H](C)OCc1ccccc1)C(=O)N[C@@H](CC(N)=O)C(=O)N[C@@H](Cc1ccccc1)C(=O)OCc1ccccc1 (stereo in doubt; 6'(R,R)) [listing 1 of 2 here] | – | 2 µM | –
13 | CC(C)C[C@H](NC(=O)[C@@H](NC(=O)[C@H](C)NC(=O)CNC(=O)CSCC1CCN2CCC(CO[Si](c3ccccc3)(c3ccccc3)C(C)(C)C)N=C2N1)[C@@H](C)OCc1ccccc1)C(=O)N[C@@H](CC(N)=O)C(=O)N[C@@H](Cc1ccccc1)C(=O)OCc1ccccc1 (stereo in doubt; 6'(R,R)) [listing 2 of 2 here] | 0.15 µM | – | –
